{"source": "ChEMBL document CHEMBL1148432", "about": "“PDE2 inhibition by the PI3 kinase inhibitor LY294002 and analogues” (Bioorg Med Chem Lett, 2004)"}
{"molecular_target": "T1, cGMP-dependent 3',5'-cyclic phosphodiesterase (Homo sapiens, UniProt O00408)", "T1 sequence (O00408 whole entry)": "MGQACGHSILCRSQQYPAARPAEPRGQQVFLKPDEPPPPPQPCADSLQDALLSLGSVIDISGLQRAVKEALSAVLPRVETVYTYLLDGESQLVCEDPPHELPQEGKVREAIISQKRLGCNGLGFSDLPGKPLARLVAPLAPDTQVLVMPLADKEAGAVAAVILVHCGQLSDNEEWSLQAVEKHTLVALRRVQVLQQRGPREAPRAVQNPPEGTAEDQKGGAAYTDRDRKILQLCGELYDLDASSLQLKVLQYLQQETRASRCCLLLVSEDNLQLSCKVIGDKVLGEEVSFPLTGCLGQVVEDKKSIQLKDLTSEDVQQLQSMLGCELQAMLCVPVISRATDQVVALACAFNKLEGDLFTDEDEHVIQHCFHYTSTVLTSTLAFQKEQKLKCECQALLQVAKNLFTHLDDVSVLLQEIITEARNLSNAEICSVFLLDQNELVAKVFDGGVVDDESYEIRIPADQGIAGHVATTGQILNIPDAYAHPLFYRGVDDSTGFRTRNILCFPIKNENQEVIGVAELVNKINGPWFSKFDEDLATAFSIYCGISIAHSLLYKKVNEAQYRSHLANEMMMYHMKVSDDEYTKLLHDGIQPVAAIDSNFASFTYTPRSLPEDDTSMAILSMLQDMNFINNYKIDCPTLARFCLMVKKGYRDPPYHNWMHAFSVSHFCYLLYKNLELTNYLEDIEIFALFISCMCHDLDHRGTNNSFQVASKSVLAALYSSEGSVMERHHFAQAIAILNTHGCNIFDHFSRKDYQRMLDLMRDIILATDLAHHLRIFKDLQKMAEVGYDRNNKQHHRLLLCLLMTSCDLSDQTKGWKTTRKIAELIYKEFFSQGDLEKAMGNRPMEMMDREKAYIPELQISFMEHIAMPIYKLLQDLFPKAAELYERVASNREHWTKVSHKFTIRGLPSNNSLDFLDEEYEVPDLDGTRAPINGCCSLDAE", "test": "Inhibition of human platelet phosphodiesterase 2", "how_it_was_run": "(§1)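 PDE2 was purified from human platelet lysate by anion-exchange chromatography. The enzyme was premixed in HEPES buffer with cGMP and inhibitor or DMSO for 90 s at 37 °C, then started with cAMP substrate. The reaction was stopped after 5 min by heating at 100 °C for 3 min. AMP was measured by reverse-phase HPLC at 254 nm against standards and expressed as % of DMSO control (mean ± SE, n ≥ 3).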", "units": {"IC50": "µM"}}
{"smiles": "COc1cc(-c2cccc(Cl)c2)c2oc(N3CCOCC3)cc(=O)c2c1", "IC50": 9}
{"smiles": "O=c1cc(N2CCOCC2)oc2c(-c3ccccc3)cccc12", "note": "[LY-294002]", "IC50": 40}
{"smiles": "CCCCCC[C@@H]([C@@H](C)O)n1cnc2c(N)ncnc21", "note": "[EHNA]", "IC50": 5}
{"smiles": "O=c1cc(N2CCOCC2)oc2c(C#Cc3ccccc3)cccc12", "IC50": 6}
{"molecular_target": "Phosphodiesterase 3 (Homo sapiens, UniProt Q14432+Q13370)", "test": "Inhibition of human platelet phosphodiesterase 3", "how_it_was_run": "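PDE3 was separated from PDE2 in human platelet lysate by anion-exchange chromatography. It was assayed under conditions optimal for that isozyme, with the AMP product quantified by reverse-phase HPLC.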", "units": {"IC50": "µM"}}
{"smiles": "O=c1cc(N2CCOCC2)oc2c(-c3ccccc3)cccc12", "note": "[LY-294002]", "IC50": 100}
{"molecular_target": "T1, cGMP-dependent 3',5'-cyclic phosphodiesterase", "test": "Inhibitory activity against human platelet phosphodiesterase 2 at 50 uM expressed as percent basal value", "how_it_was_run": "as §1", "units": {"Remaining activity (% of control)": "%"}}
{"smiles": "CCc1cc(-c2ccccc2)c2oc(N3CCOCC3)cc(=O)c2c1", "Remaining activity (% of control)": 47}
{"smiles": "O=c1cc(N2CCOCC2)oc2c(OCc3ccccc3)cccc12", "Remaining activity (% of control)": 40}
{"smiles": "O=c1cc(N2CCOCC2)oc2cc(-c3ccccc3)ccc12", "Remaining activity (% of control)": 9}
{"smiles": "COc1ccccc1-c1cccc2c(=O)cc(N3CCOCC3)oc12", "Remaining activity (% of control)": 47}
{"smiles": "Cc1c(OCc2ccccc2)ccc2c(=O)cc(N3CCOCC3)oc12", "Remaining activity (% of control)": 38}
{"smiles": "COc1cc(-c2cccc(Cl)c2)c2oc(N3CCOCC3)cc(=O)c2c1", "Remaining activity (% of control)": 87}
{"smiles": "Cc1ccccc1-c1cccc2c(=O)cc(N3CCOCC3)oc12", "Remaining activity (% of control)": 47}
{"smiles": "O=c1cc(N2CCOCC2)oc2c(-c3ccc(F)cc3)cccc12", "Remaining activity (% of control)": 43}
{"smiles": "O=c1cc(N2CCOCC2)oc2c(O)cccc12", "Remaining activity (% of control)": 19}
{"smiles": "Cc1cc(-c2ccccc2)c2oc(N3CCOCC3)cc(=O)c2c1", "Remaining activity (% of control)": 60}
{"smiles": "COc1cccc2c(=O)cc(N3CCOCC3)oc12", "Remaining activity (% of control)": 20}
{"smiles": "Cc1c(C#Cc2ccccc2)ccc2c(=O)cc(N3CCOCC3)oc12", "Remaining activity (% of control)": 44}
{"smiles": "O=c1cc(N2CCOCC2)oc2cc(OCc3ccccc3)ccc12", "Remaining activity (% of control)": 12}
{"smiles": "O=c1cc(N2CCOCC2)oc2c(-c3ccccc3)cccc12", "note": "[LY-294002]", "Remaining activity (% of control)": 54}
{"smiles": "Cc1c(-c2ccccc2)ccc2c(=O)cc(N3CCOCC3)oc12", "Remaining activity (% of control)": 31}
{"smiles": "O=c1cc(N2CCOCC2)oc2c(-c3ccc(Oc4ccccc4)cc3)cccc12", "Remaining activity (% of control)": 75}
{"smiles": "O=c1cc(N2CCOCC2)oc2c(C#Cc3ccccc3)cccc12", "Remaining activity (% of control)": 93}
{"smiles": "COc1cc(-c2ccccc2Cl)c2oc(N3CCOCC3)cc(=O)c2c1", "Remaining activity (% of control)": 78}
{"smiles": "COc1ccc2oc(N3CCOCC3)cc(=O)c2c1", "Remaining activity (% of control)": 38}
{"smiles": "O=c1cc(N2CCOCC2)oc2cc(C#Cc3ccccc3)ccc12", "Remaining activity (% of control)": 92}
{"smiles": "O=c1cc(N2CCOCC2)oc2c(-c3ccccc3C(F)(F)F)cccc12", "Remaining activity (% of control)": 43}
{"smiles": "O=c1cc(N2CCOCC2)oc2c(OCc3cccnc3)cccc12", "Remaining activity (% of control)": 35}
{"smiles": "COc1cc(-c2ccccc2)c2oc(N3CCOCC3)cc(=O)c2c1", "Remaining activity (% of control)": 75}
{"smiles": "Cc1c(OCc2cccnc2)ccc2c(=O)cc(N3CCOCC3)oc12", "Remaining activity (% of control)": 35}
{"smiles": "O=c1cc(N2CCOCC2)oc2c(-c3ccccc3Cl)cccc12", "Remaining activity (% of control)": 62}
{"smiles": "O=c1cc(N2CCOCC2)oc2c(CCc3ccccc3)cccc12", "Remaining activity (% of control)": 43}
{"smiles": "O=c1cc(N2CCOCC2)oc2cc(OCc3cccnc3)ccc12", "Remaining activity (% of control)": 22}
{"smiles": "O=c1cc(N2CCOCC2)oc2c(-c3ccccc3)cc(O)cc12", "Remaining activity (% of control)": 69}
{"smiles": "COc1cc(-c2ccc(Cl)cc2)c2oc(N3CCOCC3)cc(=O)c2c1", "Remaining activity (% of control)": 67}
